This is a sample that favours compounds with a hit; in the whole collection about 0.79% have one here.
mIAP activ: mouse IAP activation | 330,000 compounds, 0.24% hits | activation factor at 10 µM | AID 2805 | muIAP, CDP-Star luminescence, 30 min; active compounds read high; 1 = vehicle-only enzyme signal, 0 = enzyme-free wells;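 active = activation factor of at least 2 at 20 µM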
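Assay system: mouse IAP enzyme; reagent: chemiluminescent substrate CDP-Star; dosing: test compounds delivered from DMSO solution; schedule: 30 min at room temperature; measured by: luminescence from enzymatic CDP-Star hydrolysis; controls: DMSO-only wells and no-enzyme negative control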
hIAP activ: increases human intestinal alkaline phosphatase activity; P09923; purified human IAP, CDP-Star luminescence, 30 min; active compounds read high; 1 = vehicle-only enzyme, 0 = enzyme-free background; activation factor at 10 µM; 330,000 compounds, 0.16% hits;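 active = activation factor of the enzyme at least 2-fold when tested at 20 µM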
Target sequence (P09923 whole entry, looked up): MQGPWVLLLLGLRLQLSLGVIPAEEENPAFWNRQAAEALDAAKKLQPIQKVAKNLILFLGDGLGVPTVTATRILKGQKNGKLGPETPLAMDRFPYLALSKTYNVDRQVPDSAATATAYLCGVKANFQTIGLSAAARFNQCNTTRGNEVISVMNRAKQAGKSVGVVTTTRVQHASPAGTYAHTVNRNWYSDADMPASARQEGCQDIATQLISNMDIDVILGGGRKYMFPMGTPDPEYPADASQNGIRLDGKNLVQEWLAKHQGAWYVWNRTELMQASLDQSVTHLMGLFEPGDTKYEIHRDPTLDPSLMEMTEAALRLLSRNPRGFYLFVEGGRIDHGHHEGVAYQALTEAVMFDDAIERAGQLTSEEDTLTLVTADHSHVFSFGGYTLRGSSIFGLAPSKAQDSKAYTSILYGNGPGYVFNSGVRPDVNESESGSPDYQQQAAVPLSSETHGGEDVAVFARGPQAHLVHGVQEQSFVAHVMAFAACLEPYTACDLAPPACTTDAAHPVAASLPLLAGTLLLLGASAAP
mIAP block: blocks mouse intestinal alkaline phosphatase. purified mouse IAP, CDP-Star luminescence, 30 min. inhibition, % at 10 µM. 330,000 compounds, 0.2% hits. AID 2806;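 active = inhibition of at least 40% at 10 µM in the primary screen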;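 also: plate controls were DMSO with enzyme for no effect and no enzyme wells for full effect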
bIAP inh: blocks bovine intestinal alkaline phosphatase activity; 190,000 tested, under 10 active; inhibition, % at 20 µM; purified bovine IAP, CDP-star luminescence, 30 min;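 active = over 50% inhibition of intestinal alkaline phosphatase at 20 µM in the single-dose screen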
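Incubation: 30 min reaction at room temperature / Material: purified bovine intestinal alkaline phosphatase (IAP) enzyme / Input: enzyme at 1/65,000,000 dilution / Dosing: 20 µM single dose / Signal: CDP-star luminescence signal / Reagent: CDP-star chemiluminescent phosphatase substrate, 30 µM final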
bIAP activator: intestinal alkaline phosphatase (bovine) activation | purified bovine IAP, CDP-star luminescence, 30 min; active compounds read high; fold of DMSO-control signal, blank-subtracted | activation factor at 20 µM | 200,000 compounds, 0.17% hits | AID 1016;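 active = activation factor of 2 or more at 20 µM, a signal rise over negative controls twice the positive control's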
hIAP block: blocks human intestinal alkaline phosphatase; 330,000 compounds, 0.12% hits; P09923; inhibition, % at 10 µM; purified IAP, CDP-Star luminescence, 30 min; AID 2544;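 active = inhibition reaching a set limit with compound at 10 µM in the primary screen, cut at about 35% in these data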;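 also: plate controls were DMSO wells with enzyme for no effect and no-enzyme buffer wells for full effect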
hIAP act conf: human IAP activation confirmation. 880 compounds, 10% hits. shares compounds with hIAP activ. purified IAP, CDP-Star luminescence, 30 min; active compounds read low. activation (%Activity, negative = activation), % at 8.3 µM. AID 434926;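 active = at least twofold enzyme activation in any of six single-dose repeats, which the averaged readout prints as negative percent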
* hit, by the source's call; i = inactive; x = not tested or not shown.

SMILES	mIAP activ	hIAP activ	mIAP block	bIAP inh	bIAP activator	hIAP block	hIAP act conf
Cc1cc2cc3c(cc2nc1SCC(=O)Nc1nc(C)c(C)s1)OCO3	0.96	2.16*	4.0	4.2	1	-115.9	43.9
Cc1ccc(CN(C)c2ccc(S(=O)(=O)N3CCCC3)cn2)cc1	1.01	0.642	-1.3	x	x	35.8*	-34.0
COc1ccc(S(=O)(=O)N(CC(=O)N2CCOCC2)Cc2ccccc2)cc1	0.945	3.16*	5.5	16.1	0.8	-215.7	-3.2
[O-][n+]1c2ccccc2c2n1CCN1CCOC21c1ccc(Cl)cc1 (stereo not given)	0.952	0.931	4.8	x	x	6.9	x
CC(=O)c1n[nH]nc1Nc1nc(C)cc(C)n1	1.08	2.23*	-7.7	34.8	0.7	-122.7	0.1
O=C(CSc1ncccn1)Nc1ccccc1	0.929	0.985	7.1	5.0	0.9	1.5	x
O=C(Nc1ccncc1)c1cc2ccccc2cc1O	0.941	0.94	5.9	x	x	6.0	x
Cc1ccc(OCC(=O)NNC(=O)c2cc(C)[nH]n2)cc1	0.846	0.897	15.4	-2.1	1	10.3	x
CCSc1nc2c(c(=O)[nH]c(=O)n2C)n1C/C=C(/C)Cl	0.936	0.952	6.4	10.1	0.9	4.8	x
Cn1nccc1C(=O)Oc1ccc(/C=N/NC(=O)c2ccccc2O)cc1	0.945	0.957	5.5	-2.6	1	4.3	x
CCn1c(C)nc2cc(C(=O)NNC(=O)[C@@H](NC(=O)c3cc(OC)cc(OC)c3)C(C)C)ccc21	1.06	1.46	-5.8	x	x	-45.8	x
CCc1ccc(N=C2N=C(N)c3ccccc32)cc1	0.96	0.624	4.0	8.5	0.9	37.6*	21.2
O=c1cc(-c2ccccc2)[nH]n1-c1nc2ccccc2[nH]1	0.906	2.02*	9.4	-63.5	1.6	-101.9	-58.4*
O=C(Cc1coc2ccc3ccccc3c12)NCc1ccccc1	1.07	2.03*	-7.2	21.4	0.8	-103.3	59.4
Cc1ccc(-n2ncc3c(NNC(=O)Cc4ccccc4)ncnc32)cc1	1.07	2.21*	-6.8	-7.3	1.1	-120.6	9.9
O=C(Cn1ccnc1)c1ccc(O)c(O)c1	0.9	0.594	10.0	x	x	40.6*	-43.6
CC(C(=O)Nc1ccccn1)N1C(=O)c2ccccc2S1(=O)=O (stereo not given)	0.996	1.05	0.4	x	x	-5.3	x
Cc1ccc2oc(C(=O)N3CCCCCC3)c(C)c2c1	1.01	0.544	-1.1	x	x	45.6*	2.3
O=C(Cc1ccccc1)NNC(=S)Nc1ccc(Cl)cc1	0.901	2.06*	9.9	-4.7	1	-105.7	-37.2
Cc1ccc(C2CC2C(=O)NNC(=S)Nc2ccc(Cl)cc2)cc1 (stereo not given)	0.935	2.39*	6.5	-10.8	1.1	-139.1	-11.3
O=C(CCC(=O)N1CCOCC1)Nc1ccc(Cl)c(Cl)c1	0.952	0.896	4.8	x	x	10.4	x
CCOc1ccc(C(=O)OCC(=O)NCC2CCCO2)cc1 (stereo not given)	0.899	1.05	10.1	x	x	-5.4	x
Cc1cc(NC(=O)CSc2nnc(-c3ccc([N+](=O)[O-])cc3)o2)no1	1.03	0.649	-3.4	x	x	35.1*	-61.0
COc1cc(/C=C2/CCC/C(=C\c3cc(O)c(OC)c(Cl)c3)C2=O)cc(Cl)c1O	0.637	0.603	36.3	x	0.4	39.7*	1.8
CN(C(=O)Cn1cccc1C1=NC(c2ccccc2)CO1)c1ccccc1 (stereo not given)	0.954	0.619	4.6	-4.1	1	38.1*	-55.2
SMILES	mIAP activ	hIAP activ	mIAP block	bIAP inh	bIAP activator	hIAP block	hIAP act conf
CCOC(=O)C1CCN(CC(O)COc2ccc(C(=O)CC)cc2)CC1 (stereo not given)	1.03	0.642	-3.5	-3.6	1	35.7*	-27.2
COC(=O)c1cc(C#N)c(Oc2ccccc2OC)nc1C	0.949	0.638	5.1	3.6	1	36.2*	20.0
COc1ccc(-c2c(C)n([O-])c3c([n+]2=O)CCCC3)cc1	0.994	2.22*	0.6	1.3	1	-122.1	5.5
Cn1c(SCC(=O)NC2CC2)nnc1-c1cccs1	1.03	0.921	-2.7	x	x	7.9	x
Cc1nn(Cc2ccc(Cl)cc2Cl)c(C)c1NC(=O)c1sc2ccccc2c1Cl	0.957	0.992	4.3	12.7	0.9	0.8	x
N#Cc1cc(Oc2ccccc2)c(-n2nnc3ccccc32)cc1C#N	0.924	0.648	7.6	12.7	0.9	35.2*	40.7
Cc1nc2c(c(C)nn2-c2ccccc2)c(C)c1CCC(=O)Nc1ccc(CN2CCCC2)cc1	1.24	1.1	-23.9	x	x	-10.1	x
CCOC(=O)c1c(C)[nH]c(C(=O)N/N=C/c2cc([N+](=O)[O-])ccc2O)c1C	0.612	2.08*	38.8	x	x	-108.4	29.6
Cn1nnnc1SCC(=O)Nc1ccccc1-c1ccccc1	0.925	0.624	7.5	9.4	0.9	37.6*	-2.2
Cc1nc2c3ccccc3nc(NNC(=O)CCC(=O)N3CCC(C)CC3)n2n1	0.976	2.33*	2.4	x	x	-133.3	0.7
COC(=O)c1ccc(NC(=O)Nc2ccc(F)cc2F)cc1	1.8	1.04	-79.8	-4.6	1	-3.9	x
Cc1ccc(C(=O)Nc2nc(=O)[nH]s2)cc1	1.14	0.974	-13.6	6.9	0.9	2.6	x
O=C(Nc1cccc(Cl)c1)N1CCCCCC1	0.988	0.619	1.2	x	x	38.1*	-55.2
Cc1ccc(NS(=O)(=O)c2ccc(NC(=O)C3CC3)cc2)c(C)c1	1.1	0.64	-9.8	x	x	36.0*	-1.6
CC(=O)CCc1ccc(Oc2nc(-c3cccnc3)nc3ccccc23)cc1	0.861	0.641	13.9	-12.8	1.1	35.9*	42.0
CCOc1ccc(S(=O)(=O)N2CCCCC2)cc1NC(=O)CSCc1c(C)noc1C	0.941	1.16	5.9	x	x	-16.0	x
CCOC1=C/C(=C/c2c(N)n3nc(S(=O)(=O)CC)sc3nc2=O)C=CC1=O	0.612	0.632	38.8	20.0	0.8	36.8*	26.6
CCCCCCCn1c(=N)n(CC(=O)c2ccco2)c2ccccc21	0.943	0.63	5.7	1.4	1	37.0*	-49.6*
FC(F)(F)c1cccc(CNC(=S)Nc2ccccc2)c1	1.34	1.08	-33.7	26.5	0.7	-7.8	x
COc1cccc(C(=O)c2cn(CC(=O)NCc3ccco3)c3nc(C)ccc3c2=O)c1	0.963	0.833	3.7	x	x	16.7	x
O=C(Cc1ccc(Br)cc1)Nc1nc2ccccc2[nH]1	0.971	1.56	2.9	x	x	-56.3	x
Cc1ccc(C(=O)CCC(=O)NC2=NCCS2)cc1	0.953	0.95	4.7	x	x	5.0	x
COC(=O)C(N)Cc1ccc(O)c(O)c1 (stereo not given)	0.758	0.792	24.2	16.6	0.8	20.8	x

Screening results from PubChem BioAssay.
